# Results collected from several papers.
# Lines come from different studies, so protocols differ.
# Read-out: cell growth or viability
Structure (SMILES),cell line,method,time,measurement,result
C#CCNC(=O)c1c(-c2ccc(OC)cc2)oc2ccc(O)c(CN3CCCCC3)c12,J774.A1,resazurin,18 h,IC50,27.8 µM
C[C@H]1CNCCN1c1nccc(-c2onc3c2CCC[C@@]32CCCc3sc(N)c(C#N)c32)n1,NCI-H727,,5 days,EC50,0.406 µM
COc1cc(C2C3=C(COC3=O)N(CCO)c3cc4c(cc32)CCC4)cc(OC)c1OC (stereo not shown),MCF-12A,ATP luminescence,48 h,IC50,5.5 µM
C#CCOc1ccc2oc(-c3ccc(OC)cc3)c(C(=O)OCC)c2c1CN1CCCCC1,J774.A1,resazurin,,IC50,8.2 µM
FC(F)(F)c1ccc(-c2cc(CNc3cccc4cccnc34)on2)cc1,DND41,MTS,72 h,IC50,82.3 µM
Cc1nc(Nc2ncc(C(=O)Nc3c(C)cccc3Cl)s2)cc(N2CC[C@H](O)C2)n1,JeKo-1,ATP luminescence,72 h,IC50,> 10 µM
C[C@H]1CNCCCN1c1nccc(-c2noc3c2CCC[C@@]32CCCc3sc(N)c(C#N)c32)n1,NCI-H727,,5 days,EC50,0.399 µM
O=c1cc(OCc2cc(-c3ccccc3)no2)c2ccccc2o1,DND41,MTS,72 h,IC50,> 100 µM
CCOc1ccc(-c2cc(C(=O)O)c(-c3ccc(Cl)cc3)o2)cc1,WM 266-4,MTT,48 h,EC50,87 µM
N/C(=N\O)c1ccc(-c2cc(CNc3cccc4cccnc34)on2)cc1,DND41,MTS,72 h,IC50,2.3 µM
C[C@H](Oc1nccc(-c2noc3c2CCC[C@@]32CCCc3sc(N)c(C#N)c32)n1)[C@@H]1CCCN1C,NCI-H727,,5 days,EC50,0.109 µM
Clc1ccc(-c2cc(CNc3cccc4cccnc34)on2)c(Cl)c1,DND41,MTS,72 h,IC50,53.9 µM
C[C@H]1CN(C)CCCN1c1nccc(-c2noc([C@@]3(C)CCCc4sc(N)c(C#N)c43)n2)n1,NCI-H727,,5 days,EC50,> 1 µM
